Laboratory results: ChEMBL document CHEMBL4393661, “PRODRUGS FOR NITROREDUCTASE BASED CANCER THERAPY- 2: Novel amide/Ntr combinations targeting PC3 cancer cells” (Eur J Med Chem, 2019)

Assays:
Putative nitroreductase [1] = target: T1, Putative nitroreductase (Staphylococcus saprophyticus subsp. saprophyticus (strain ATCC 15305 / DSM20229 / NCIMB 8711 / NCTC 7292 / S-41), UniProt Q4A0P1); assay: Prodrug conversion assessed Staphylococcus saprophyticus nitroreductase expressed in Escherichia coli-mediated (4-aminophenyl)(piperidin-1-yl)methanone metabolite formation by measuring retention time in presence of FDH cofactor regeneration system at 100 uM by HPLC analysis; assay type: ADME
T1 sequence (Q4A0P1 whole entry): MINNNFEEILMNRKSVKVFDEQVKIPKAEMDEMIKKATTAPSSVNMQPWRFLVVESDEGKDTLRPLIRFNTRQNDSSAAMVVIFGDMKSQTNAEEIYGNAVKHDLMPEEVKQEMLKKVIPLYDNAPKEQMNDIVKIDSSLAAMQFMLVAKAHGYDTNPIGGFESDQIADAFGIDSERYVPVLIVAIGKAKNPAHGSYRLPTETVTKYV
Summary of the method: (§1)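 This was a coupled regeneration reaction: 100 µM substrate in Tris/Cl pH 7.5 with 5–15% DMSO, plus 100 µM NADH, 10 µM NAD+, 0.1 mg/mL BSA, 200 µM sodium formate, 30 µg/mL Ssap-NtrB and 30 µg/mL Candida methylica FDH, at 25 °C. Aliquots were taken over time, quenched 1:1 with cold acetonitrile and analysed by C18 HPLC using program II (20→80→20% ACN). Peak areas were read at 254 and 340 nm.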

Putative nitroreductase [2] = target: T1, Putative nitroreductase; assay: Prodrug conversion assessed Staphylococcus saprophyticus nitroreductase expressed in Escherichia coli-mediated PP (4-(hydroxyamino)phenyl)(piperidin-1-yl)methanone metabolite formation by measuring retention time in presence of FDH cofactor regeneration system at 100 uM by HPLC analysis; assay type: ADME; summary of the method: as §1
Putative nitroreductase [3] = target: T1, Putative nitroreductase; assay: Prodrug conversion assessed Staphylococcus saprophyticus nitroreductase expressed in Escherichia coli-mediated PP (4-(hydroxyamino)phenyl)(piperidin-1-yl)methanone metabolite formation by measuring retention time of metabolite at 100 uM incubated for 15 mins by HPLC analysis; assay type: ADME; details: 0.25 h
Summary of the method: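 Recombinant Ssap-NtrB, Ni-column purified, was used at 2.5 µg/mL. Substrate at 100 µM was reacted with 200 µM NADH in 25 mM Tris/Cl pH 7.5 with 10% DMSO at 25 °C for 15 min. The reaction was stopped 1:1 with cold acetonitrile and run on C18 RP-HPLC at 1 mL/min with a 20–80% ACN gradient. Peaks were detected at 254 and 340 nm.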

[4] = target: T2, Oxygen-insensitive NAD(P)H nitroreductase (Escherichia coli K-12, UniProt P38489); assay: Substrate activity at Escherichia coli nitroreductase nfsB assessed as ratio of Kcat/Km up to 80 mM using NADH as cofactor relative to CB1954/NfsB; assay type: ADME
T2 sequence (P38489 whole entry): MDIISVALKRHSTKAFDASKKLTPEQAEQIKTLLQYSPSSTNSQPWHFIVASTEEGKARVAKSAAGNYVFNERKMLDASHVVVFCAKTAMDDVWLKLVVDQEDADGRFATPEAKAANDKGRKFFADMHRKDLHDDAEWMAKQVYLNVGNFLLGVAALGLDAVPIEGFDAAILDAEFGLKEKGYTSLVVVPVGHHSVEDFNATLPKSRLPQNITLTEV

Hep 3B2 = assay: Cytotoxicity against human Hep3B cells assessed as reduction in cell viability measured after 48 hrs by MTT assay; assay type: cell-based
Summary of the method: (§2)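 Hep3B and HUVEC cells were grown in high-glucose medium with 10% heat-inactivated FBS and 2 mM glutamine at 37 °C in 5% CO2. Cells were seeded at 5x10^4 per well and left 24 h to attach. They were then exposed for 48 h to 150, 75, 39, 19 and 9 µM, with 1% DMSO as vehicle control. Viability was read by MTT at 550 nm as (OD sample/OD control)×100.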

[5] = Cytotoxicity against human Hep3B cells assessed as cell viability at 9 to 150 uM measured after 48 hrs by MTT assay relative to control; assay type: cell-based, Hep 3B2; details: read-out: Activity; summary of the method: as §2
[6] = Cytotoxicity against human HUVEC cells assessed as cell viability at 9 to 150 uM measured after 48 hrs by MTT assay relative to control; assay type: cell-based; details: read-out: Activity; summary of the method: as §2
[7] = Cytotoxicity against human PC3 cells assessed as cell viability at 9 to 150 uM measured after 48 hrs by MTT assay relative to control; assay type: cell-based, PC-3; details: read-out: Activity
Summary of the method: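 They were treated for 48 h at 9, 18, 39, 78 and 150 µM, with 1% DMSO as vehicle control. Viability was read by MTT at 550 nm.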

Putative nitroreductase [8] = target: T1, Putative nitroreductase; assay: Substrate activity at Staphylococcus saprophyticus nitroreductase expressed in Escherichia coli assessed as retention time […] at 111 uM by HPLC analysis (0 to 5 mins at 20 % ACN, 15 to 22 min at 80% ACN, 27-32 AT 20% ACN); assay type: ADME
Putative nitroreductase [9] = target: T1, Putative nitroreductase; assay: Substrate activity at Staphylococcus saprophyticus nitroreductase expressed in Escherichia coli assessed as retention time in the presence of NADPH at 111 uM by HPLC analysis (0 to 5 mins at 20% ACN, 25 to 35 min at 80% ACN, 40 to 45 min at 20% ACN); assay type: ADME
[10] = target: T3, Staphylococcus saprophyticus nitroreductase (Staphylococcus saprophyticus subsp. saprophyticus (strain ATCC 15305 / DSM20229 / NCIMB 8711 / NCTC 7292 / S-41), UniProt Q4A0P1); assay: Substrate activity at Staphylococcus saprophyticus nitroreductase expressed in Escherichia coli assessed as half life in the presence of NADPH at 111 uM by HPLC analysis (0 to 5 mins at 20% ACN, 25 to 35 min at 80% ACN, 40 to 45 min at 20% ACN); assay type: ADME
T3 sequence (Q4A0P1 whole entry): T1 sequence (Q4A0P1 whole entry)

Putative nitroreductase [11] = target: T1, Putative nitroreductase; assay: Prodrug conversion assessed as Staphylococcus saprophyticus nitroreductase mediated P2 metabolite formation in presence of FDH cofactor regeneration system at 100 uM by HPLC analysis; assay type: ADME; details: isolated protein; summary of the method: as §1
Putative nitroreductase [12] = target: T1, Putative nitroreductase; assay: Prodrug conversion assessed as Staphylococcus saprophyticus nitroreductase mediated P1 metabolite formation in presence of FDH cofactor regeneration system at 100 uM by HPLC analysis; assay type: ADME; details: isolated protein; summary of the method: as §1
Putative nitroreductase [13] = target: T1, Putative nitroreductase; assay: Substrate activity at Staphylococcus saprophyticus nitroreductase expressed in Escherichia coli assessed as retention time […] at 150 uM by HPLC analysis (0 to 5 mins at 20 % ACN, 15 to 22 min at 80% ACN, 27-32 AT 20% ACN); assay type: ADME
[14] = target: T3, Staphylococcus saprophyticus nitroreductase; assay: Substrate activity at Staphylococcus saprophyticus nitroreductase expressed in Escherichia coli assessed as half life […] at 150 uM by HPLC analysis (0 to 5 mins at 20 % ACN, 15 to 22 min at 80% ACN, 27-32 AT 20% ACN); assay type: ADME
Putative nitroreductase [15] = target: T1, Putative nitroreductase; assay: Substrate activity at Staphylococcus saprophyticus nitroreductase expressed in Escherichia coli assessed as retention time in the presence of NADPH at 150 uM by HPLC analysis (0 to 5 mins at 20% ACN, 25 to 35 min at 80% ACN, 40 to 45 min at 20% ACN); assay type: ADME
[16] = target: T3, Staphylococcus saprophyticus nitroreductase; assay: Substrate activity at Staphylococcus saprophyticus nitroreductase expressed in Escherichia coli assessed as half life in the presence of NADPH at 150 uM by HPLC analysis (0 to 5 mins at 20% ACN, 25 to 35 min at 80% ACN, 40 to 45 min at 20% ACN); assay type: ADME
Putative nitroreductase [17] = target: T1, Putative nitroreductase; assay: Prodrug conversion assessed as Staphylococcus saprophyticus nitroreductase mediated P3 metabolite formation in presence of FDH cofactor regeneration system at 100 uM by HPLC analysis; assay type: ADME; details: isolated protein; summary of the method: as §1
Putative nitroreductase [18] = target: T1, Putative nitroreductase; assay: Prodrug conversion assessed as Staphylococcus saprophyticus nitroreductase mediated P4 metabolite formation in presence of FDH cofactor regeneration system at 100 uM by HPLC analysis; assay type: ADME; details: isolated protein; summary of the method: as §1
Putative nitroreductase [19] = target: T1, Putative nitroreductase; assay: Prodrug conversion assessed as Staphylococcus saprophyticus nitroreductase mediated P5 metabolite formation in presence of FDH cofactor regeneration system at 100 uM by HPLC analysis; assay type: ADME; details: isolated protein; summary of the method: as §1

O=C(c1ccc(NO)cc1)N1CCCCC1
Retention_time (Putative nitroreductase [1]): 22.3 min | Retention_time (Putative nitroreductase [2]): 14 min | Retention_time (Putative nitroreductase [3]): 15.99 min

CS(=O)(=O)OCCN(CCBr)c1c(C(=O)NCCO)cc([N+](=O)[O-])cc1[N+](=O)[O-]
fold change (FC) [4]: 2.32

CN(C)c1c([N+](=O)[O-])cc(C(=O)Nc2ccc(Cl)cc2)cc1[N+](=O)[O-]
IC50 (Hep 3B2): 120 µM | viability at 48 h, up to 150 µM [5]: < 50% | viability at 48 h, up to 150 µM [6]: 51 to 80% | viability at 48 h, up to 150 µM [7]: < 50% | Retention_time (Putative nitroreductase [8]): 19.22 min | Retention_time (Putative nitroreductase [9]): 25.86 min | half-life [10]: < 3.15 h

CCN(C(C)=O)c1cc([N+](=O)[O-])cc([N+](=O)[O-])c1
Drug metabolism (Putative nitroreductase [11]): Metabolite_Detected | viability at 48 h, up to 150 µM [5]: 51 to 80% | viability at 48 h, up to 150 µM [6]: > 80% | viability at 48 h, up to 150 µM [7]: > 80% | Drug metabolism (Putative nitroreductase [12]): Metabolite_Detected | Retention_time (Putative nitroreductase [13]): 14.55 min | half-life [14]: < 1.2 min | Retention_time (Putative nitroreductase [15]): 16.85 min | half-life [16]: < 1.2 min | Drug metabolism (Putative nitroreductase [17]): Metabolite_Detected | Drug metabolism (Putative nitroreductase [18]): Metabolite_Detected | Drug metabolism (Putative nitroreductase [19]): Metabolite_Detected

CCCCN(CCCC)c1c([N+](=O)[O-])cc(C(=O)Nc2ccc(Cl)cc2)cc1[N+](=O)[O-]
IC50 (Hep 3B2): 11.6 µM | viability at 48 h, up to 150 µM [5]: < 50% | viability at 48 h, up to 150 µM [6]: < 50% | viability at 48 h, up to 150 µM [7]: < 50% | Retention_time (Putative nitroreductase [8]): 20.12 min | Retention_time (Putative nitroreductase [9]): 34.2 min | half-life [10]: < 2.4 h
